Test results as given in ChEMBL document CHEMBL5126598, “Defined stereoisomers of 2″-amino NAD+ and their activity against human sirtuins and a bacterial (ADP-ribosyl) transferase” (Bioorg Med Chem, 2022).
pIC50: −log10 of the molar value.

How the values were obtained:
[1] = molecular target: T1, NAD-dependent protein deacetylase sirtuin-3, mitochondrial (Homo sapiens) (UniProt Q9NTG7); assay: Inhibition of human SIRT3 using fluorogenic ZMAL as substrate at 100 uM incubated for 4 hrs in the presence of beta-NAD+ as cofactor by fluorescence based microplate reader analysis relative to control
T1 sequence (whole entry): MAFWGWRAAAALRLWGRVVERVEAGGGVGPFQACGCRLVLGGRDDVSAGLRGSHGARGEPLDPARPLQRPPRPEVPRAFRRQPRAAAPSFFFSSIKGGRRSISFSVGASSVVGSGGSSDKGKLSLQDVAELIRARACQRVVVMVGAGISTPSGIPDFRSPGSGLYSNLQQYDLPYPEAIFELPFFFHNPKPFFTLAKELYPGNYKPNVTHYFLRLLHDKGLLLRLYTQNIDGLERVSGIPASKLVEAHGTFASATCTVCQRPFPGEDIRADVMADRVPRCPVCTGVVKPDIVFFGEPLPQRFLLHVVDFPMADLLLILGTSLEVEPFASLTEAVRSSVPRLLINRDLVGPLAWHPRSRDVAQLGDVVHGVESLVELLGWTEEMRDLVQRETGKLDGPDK
How it was run: (§1)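 Recombinant SIRT1, SIRT2 or SIRT3 (0.5 U) in 50 mM Tris/HCl, 137 mM NaCl, 2.7 mM KCl with ZMAL 10.5 μM, β-NAD+ 500 μM and 8.3% (v/v) DMSO (final), plus compound; 4 h at 37 °C with shaking. Trypsin stop solution containing 8 mM nicotinamide added, 20 min at 37 °C, then fluorescence read. Single concentrations tested first; IC50 only for near-complete inhibitors; means of 3 experiments.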

[2] = molecular target: T2, NAD-dependent protein deacetylase sirtuin-1 (Homo sapiens) (UniProt Q96EB6); assay: Inhibition of human SIRT1 using fluorogenic ZMAL as substrate at 100 uM incubated for 4 hrs in the presence of beta-NAD+ as cofactor by fluorescence based microplate reader analysis relative to control; how it was run: as §1
T2 sequence (whole entry): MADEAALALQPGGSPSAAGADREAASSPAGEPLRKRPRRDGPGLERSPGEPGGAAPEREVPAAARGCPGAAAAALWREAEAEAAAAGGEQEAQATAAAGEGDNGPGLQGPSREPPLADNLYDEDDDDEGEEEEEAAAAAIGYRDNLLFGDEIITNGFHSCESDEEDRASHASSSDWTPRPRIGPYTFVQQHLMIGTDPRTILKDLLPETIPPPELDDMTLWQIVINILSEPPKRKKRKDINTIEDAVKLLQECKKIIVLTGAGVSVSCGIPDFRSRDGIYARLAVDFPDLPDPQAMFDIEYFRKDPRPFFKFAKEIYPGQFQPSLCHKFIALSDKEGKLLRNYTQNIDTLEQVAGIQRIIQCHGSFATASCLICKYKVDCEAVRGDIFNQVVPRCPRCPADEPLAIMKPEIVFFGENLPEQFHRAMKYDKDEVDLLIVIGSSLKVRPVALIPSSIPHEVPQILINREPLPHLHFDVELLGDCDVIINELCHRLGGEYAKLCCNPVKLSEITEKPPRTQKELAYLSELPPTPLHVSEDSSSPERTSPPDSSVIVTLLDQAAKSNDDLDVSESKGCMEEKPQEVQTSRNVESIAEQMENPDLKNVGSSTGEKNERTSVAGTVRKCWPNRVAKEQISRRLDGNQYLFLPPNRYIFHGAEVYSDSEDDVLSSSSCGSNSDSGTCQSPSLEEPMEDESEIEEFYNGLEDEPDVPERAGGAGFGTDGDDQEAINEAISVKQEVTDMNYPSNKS

[3] = molecular target: T1, NAD-dependent protein deacetylase sirtuin-3, mitochondrial (Homo sapiens); assay: Inhibition of human SIRT3 using fluorogenic ZMAL as substrate at 250 uM incubated for 4 hrs in the presence of beta-NAD+ as cofactor by fluorescence based microplate reader analysis relative to control; how it was run: as §1
[4] = test system: Photorhabdus luminescens; assay: Displacement of [32P]NAD+ from Photorhabdus luminescens TccC3hvr ART domain assessed as inhibition of ADP-ribosylation of alpha-skeletal muscle actin at 100 uM preincubated for 15 mins followed by TccC3hvr addition and measured after 6 mins by SDS-PAGE based autoradiography; conditions: time 21.0 min
How it was run: (§2)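 α-Skeletal muscle actin 1 μM with 1 μM NAD+ plus [32P]NAD+ (0.5 μCi per sample) in G buffer (5 mM Tris-HCl, 0.2 mM CaCl2, 0.2 mM ATP, 0.5 mM DTT, pH 8.0). Compound (10, 30 or 100 μM) preincubated 15 min at 21 °C, then 70 nM TccC3hvr ART domain added; 6 min at 21 °C, stopped with SDS Laemmli buffer. SDS-PAGE (12.5%), autoradiography; % inhibition versus control.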

[5] = Chemical stability of the compound in sirtuin assay buffer at pH 8.0 assessed as nicotinamide cleavage measured every 30 mins for 4 hrs by HPLC analysis; type: physicochemical; conditions: read-out: Activity
[6] = molecular target: T3, SIRT2 (NAD-dependent protein deacetylase sirtuin-2) (Homo sapiens, UniProt Q8IXJ6); assay: Chemical stability of the compound in sirtuin assay buffer at pH 8.0 assessed as human SIRT2 mediated nicotinamide cleavage measured upto 4 hrs in the presence of ZMAL substrate by HPLC analysis; type: ADME; conditions: pH 8, probe ZMAL substrate, read-out: Activity
T3 sequence (Q8IXJ6 whole entry): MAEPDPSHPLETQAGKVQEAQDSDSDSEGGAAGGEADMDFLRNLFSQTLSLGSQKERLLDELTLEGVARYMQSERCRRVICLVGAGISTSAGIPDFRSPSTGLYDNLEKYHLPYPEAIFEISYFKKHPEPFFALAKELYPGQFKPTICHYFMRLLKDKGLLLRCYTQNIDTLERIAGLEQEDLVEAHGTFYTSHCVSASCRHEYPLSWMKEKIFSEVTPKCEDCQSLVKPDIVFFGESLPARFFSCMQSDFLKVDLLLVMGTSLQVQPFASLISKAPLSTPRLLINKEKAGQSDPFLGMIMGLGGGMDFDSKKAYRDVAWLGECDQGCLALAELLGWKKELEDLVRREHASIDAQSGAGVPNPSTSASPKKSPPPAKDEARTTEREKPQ

[7] = test system: Photorhabdus luminescens; assay: Displacement of [32P]NAD+ from Photorhabdus luminescens TccC3hvr ART domain assessed as inhibition of ADP-ribosylation of alpha-skeletal muscle actin preincubated for 15 mins followed by TccC3hvr addition and measured after 6 mins by SDS-PAGE based autoradiography; conditions: dose 10-100 µM, time 21.0 min, DDE = dose-dependent effect; how it was run: as §2
[8] = molecular target: T2, NAD-dependent protein deacetylase sirtuin-1 (Homo sapiens); assay: Inhibition of human SIRT1 using fluorogenic ZMAL as substrate at 250 uM incubated for 4 hrs in the presence of beta-NAD+ as cofactor by fluorescence based microplate reader analysis relative to control; how it was run: as §1
[9] = molecular target: T4, NAD-dependent protein deacetylase sirtuin-2 (Homo sapiens, UniProt Q8IXJ6); assay: Inhibition of human SIRT2 using fluorogenic ZMAL as substrate incubated for 4 hrs in the presence of beta-NAD+ as cofactor by fluorescence based microplate reader analysis; how it was run: as §1
T4 sequence (Q8IXJ6 whole entry): T3 sequence (Q8IXJ6 whole entry)

[10] = molecular target: T5, NAD-dependent protein deacetylase sirtuin-1 (Homo sapiens, UniProt Q96EB6); assay: Inhibition of human SIRT1 using fluorogenic ZMAL as substrate incubated for 4 hrs in the presence of beta-NAD+ as cofactor by fluorescence based microplate reader analysis; how it was run: as §1
T5 sequence (Q96EB6 whole entry): T2 sequence (whole entry)

[11] = molecular target: T1, NAD-dependent protein deacetylase sirtuin-3, mitochondrial (Homo sapiens); assay: Inhibition of human SIRT3 using fluorogenic ZMAL as substrate at 1 mM incubated for 4 hrs in the presence of beta-NAD+ as cofactor by fluorescence based microplate reader analysis relative to control; how it was run: as §1
[12] = Chemical stability of the compound in sirtuin assay buffer at pH 8.0 assessed as nicotinamide cleavage measured every 60 mins for 4 hrs by HPLC analysis; type: physicochemical; conditions: read-out: Activity
[13] = molecular target: T6, NAD-dependent protein deacetylase sirtuin-2 (Homo sapiens) (UniProt Q8IXJ6); assay: Inhibition of human SIRT2 using fluorogenic ZMAL as substrate at 250 uM incubated for 4 hrs in the presence of beta-NAD+ as cofactor by fluorescence based microplate reader analysis relative to control; how it was run: as §1
T6 sequence (whole entry): T3 sequence (Q8IXJ6 whole entry)

Row | Compound | inhibition [1] [%] | inhibition [2] [%] | inhibition [3] [%] | inhibition [4] [%] | degraded at 4 h [5] [%] | metabolised at 4 h [6] [%] | inhibition [7] | inhibition [8] [%] | pIC50 [9] | pIC50 [10] | inhibition [11] [%] | degraded at 4 h [12] [%] | inhibition [13] [%]
1 | NC(=O)c1ccc[n+]([C@@H]2O[C@H](COP(=O)(O)OP(=O)(O)OC[C@H]3O[C@@H](n4cnc5c(N)ncnc54)[C@H](O)[C@@H]3O)[C@@H](O)[C@H]2N)c1 | 12 | 18 | 19 | 77 | 8.4 | 15.1 | Dde | 65 | 3.82 | – | – | – | –
2 | NC(=O)c1ccc[n+]([C@@H]2O[C@H](COP(=O)(O)OP(=O)(O)OC[C@H]3O[C@@H](n4cnc5c(N)ncnc54)[C@H](O)[C@@H]3O)[C@@H](O)[C@@H]2N)c1 | – | – | – | – | – | – | – | – | 3.81 | 3.75 | 47 | – | –
3 | NC(=O)c1ccc[n+]([C@H]2O[C@H](COP(=O)(O)OP(=O)(O)OC[C@H]3O[C@@H](n4cnc5c(N)ncnc54)[C@H](O)[C@@H]3O)[C@@H](O)[C@H]2N)c1 | 8 | 13 | 13 | – | – | 4.1 | – | 63 | 3.93 | – | – | 4.1 | –
4 | [N-]=[N+]=N[C@@H]1C([n+]2cccc(C(N)=O)c2)O[C@H](COP(=O)(O)OP(=O)(O)OC[C@H]2O[C@@H](n3cnc4c(N)ncnc43)[C@H](O)[C@@H]2O)[C@H]1O (stereo partly specified) | – | – | 34 | – | – | – | – | – | – | – | – | – | 21
